Reference: ChEMBL document CHEMBL1126753, “1-Carboranyl-3-(2-methylaziridino)-2-propanol. Synthesis, selective uptake by B-16 melanoma, and selective cytotoxicity toward cancer cells” (J Med Chem, 1993)

Tests used:
[1] = system: TIG-1-20; test: Boron incorporation into TIG-1-20 human fetal lung normal cell line after 2 hours; assay type: functional
Procedure, shortened: (§1)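 Cells grown to confluence in 150-mm dishes (about 5.0 × 10⁶ cells/dish), then exposed to carrier (1.5 ppm carborane or 200 ppm BPA-HCl) in Eagle-MEM with 10% FCS at 37 °C. Cells were washed thrice in Ca-Mg-free PBS, scraped, digested in HClO₄–H₂O₂ for 1 h at 75 °C, and filtered. Boron was measured by ICP-AES, untreated-dish boron subtracted, and reported as μg/10⁶ cells; two replicates, SD.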

[2] = system: B16; test: Boron incorporation into B-16 […] tumor cell after 24 hours; assay type: functional; procedure, shortened: as §1
[3] = system: IMR-32; test: (§2) Inhibition of growth of IMR 32 human tumor cell line; assay type: functional, cell-based
Procedure, shortened: (§3)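 1 × 10⁶ cells per 60-mm dish in Eagle-MEM plus 10% FCS, treated with 1, 2.5, 5, 10, 25, 50 or 100 ppm compound (DMSO vehicle) for 3 days at 37 °C in CO₂. Cells were washed with PBS, trypsinized and counted; the count is a percentage of untreated control, and IC50 is the concentration giving 50% of control cell number.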

[4] = system: Tumor cell line; test: as §2; assay type: functional, cell-based; procedure, shortened: as §3
[5] = system: B16; test: Boron incorporation into B-16 […] tumor cell after 2 hours; assay type: functional; procedure, shortened: as §1
[6] = system: TIG-1-20; test: Boron incorporation into TIG-1-20 human fetal lung normal cell line after 24 hours; assay type: functional; procedure, shortened: as §1

Row | SMILES | Boron incorporation [1] | Boron incorporation [2] | IC50 [3] | IC50 [4] | Boron incorporation [5] | Boron incorporation [6]
1 | CC1CN1CC(O)CC1CC1 (stereo not given) | 0.14 ug/10e6 | 0.26 ug/10e6 | 8.2e-6 ppm g dm**-3 | 0.0000319 M mol/dm 3 | 0.25 µg | 0.11 ug/10e6
2 | NC(Cc1ccc(B(O)O)cc1)C(=O)O (stereo not given) | 0.17 ug/10e6 | 0.28 ug/10e6 |  |  | 0.22 ug/10e6 | 0.26 ug/10e6
